# Assay results taken from ChEMBL document CHEMBL1131324 (J Med Chem, 1998).
# Assays:
# [1] = molecular target: T1, 5-hydroxytryptamine receptor 1B (Homo sapiens, UniProt P28222); assay: Binding affinity for human 5-hydroxytryptamine 1B receptor
# [2] = molecular target: T1, 5-hydroxytryptamine receptor 1B; assay: Effect of compound on [35S]GTP-gamma-S, radioligand binding CHO cells expressing human 5-hydroxytryptamine 1B receptor; assay type: functional, cell-based
# [3] = molecular target: 5-hydroxytryptamine receptor 1D (Homo sapiens, UniProt P28221); assay: Binding affinity for human 5-hydroxytryptamine 1D receptor
# [4] = molecular target: 5-hydroxytryptamine receptor 2A (Homo sapiens, UniProt P28223); assay: Binding affinity for human 5-hydroxytryptamine 2A receptor
# Outline: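 Human cloned receptor expressed in HEK 293 cells; displacement of [³H]ketanserin in 50 mM Tris-HCl (pH 7.7 at 25 °C). Test compound over a concentration range, 30-45 min at 37 °C; filtration with ice-cold buffer wash, bound label by scintillation counting; pKi reported as mean (SEM, n) or individual values where n = 2.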
# [5] = molecular target: 5-hydroxytryptamine receptor 1A (Homo sapiens, UniProt P08908); assay: Compound was tested for binding affinity against human 5-hydroxytryptamine 1A receptor
# Outline: (§1)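 Competition binding giving pKi. Human cloned 5-HT1A in HEK 293 cells vs [3H]-8-OH-DPAT; human 5-HT1E and 5-HT1F in CHO cells vs [3H]-5-HT. Radioligand with a concentration range of test compound, 30–45 min at 37 °C. Rapid filtration, ice-cold buffer wash, scintillation counting. Mean ± SEM, or individual values where n = 2.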
# [6] = molecular target: 5-hydroxytryptamine receptor 1E (Homo sapiens, UniProt P28566); assay: Compound was tested for binding affinity against human 5-hydroxytryptamine 1E receptor; outline: as §1
# [7] = molecular target: 5-hydroxytryptamine receptor 1F (Homo sapiens, UniProt P30939); assay: Compound was tested for binding affinity against human 5-hydroxytryptamine 1F receptor; outline: as §1
# [8] = molecular target: 5-hydroxytryptamine receptor 2C (Homo sapiens, UniProt P28335); assay: Compound was tested for binding affinity against human 5-hydroxytryptamine 2C receptor
# Outline: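 Competition binding against human cloned 5-HT2C receptor expressed in HEK 293 cells. [3H]mesulergine was the radioligand. Incubation in 50 mM Tris-HCl (pH 7.7 at 25 °C) with a range of test concentrations for 30–45 min at 37 °C. Samples were rapidly filtered, washed with ice-cold buffer, and counted by scintillation. pKi is given as mean (SEM, n) or as individual values where n = 2.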
# [9] = molecular target: Serotonin 4 (5-HT4) receptor (Sus scrofa, UniProt Q6Q253); assay: Compound was tested for binding affinity against piglet hippocampus 5-hydroxytryptamine 4 receptor; assay type: tissue-based
# Outline: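 pKi from displacement of [125I]SB-207710 in piglet hippocampus. Radioligand and a range of test concentrations incubated 30–45 min at 37 °C, then rapidly filtered, washed with ice-cold buffer and counted by scintillation.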
# [10] = molecular target: Alpha-2A adrenergic receptor (Homo sapiens, UniProt P08913); assay: Compound was tested for binding affinity against human cloned Alpha-2A adrenergic receptor
# Outline: (§2)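 Radioligand competition run to literature procedures, giving pKi. Receptor preparation incubated with radioligand and a range of test concentrations for 30–45 min at 37 °C. Rapid filtration, ice-cold buffer wash, dried filters scintillation-counted. Mean ± SEM, or individual values where n = 2.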
# [11] = molecular target: Alpha-1B adrenergic receptor (Rattus norvegicus, UniProt P15823); assay: Compound was tested for binding affinity against Alpha-1B adrenergic receptor (rat liver, [3H] prazosin); outline: as §2
# [12] = molecular target: Beta-1 adrenergic receptor (Homo sapiens, UniProt P08588); assay: Compound was tested for binding affinity against human cloned Beta-1 adrenergic receptor; outline: as §2
# [13] = molecular target: Alpha-1A adrenergic receptor (Rattus norvegicus, UniProt P43140); assay: Compound was tested for binding affinity against Alpha-1A adrenergic receptor (rat submaxillary gland); outline: as §2
# [14] = molecular target: Alpha-2B adrenergic receptor (Mus musculus, UniProt P30545); assay: Compound was tested for binding affinity against Alpha-2B adrenergic receptor (NG 108-15 cells) using [3H]RX-821002) as radioligand; assay type: cell-based; outline: as §2
# D(3) dopamine receptor = D(3) dopamine receptor (Homo sapiens, UniProt P35462); assay: Compound was tested for binding affinity against human cloned Dopamine receptor D3
# Outline: (§3)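 Human D2 or D3 receptors expressed in CHO cells, displacement of [3H]spiperone, giving pKi. Incubated 30–45 min at 37 °C with a range of test concentrations. Filtered, washed with ice-cold buffer, bound label counted by scintillation.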
# D(2) dopamine receptor = D(2) dopamine receptor (Homo sapiens, UniProt P14416); assay: Compound was tested for binding affinity against human cloned Dopamine receptor D2; outline: as §3
# Cavia porcellus [15] = organism: Cavia porcellus; assay: Mean maximum temperature drop on SK & F 99101H (-2.23(0.13)) -induced Hypothermia at 8 hr postdose treatment(** p< 0.01 vs SK & F 99101H controls).; assay type: functional
# Outline: (§4)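 Male Dunkin-Hartley guinea pigs, n = 6/group. Compound given 5.0 mg/kg po, then SK&F 99101H 30 mg/kg ip at 2, 4, 8 or 24 h postdose; 8 and 24 h data come from a second independent experiment. Rectal temperature measured by probe 4–5 cm deep. Mean maximum temperature drop, also expressed as % of SK&F 99101H controls.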
# Cavia porcellus [16] = assay: Body temperature drop at 2.2 mg/kg po dosage in Guinea pig.; assay type: functional
# Cavia porcellus [17] = assay: Body temperature drop at 22 mg/kg po dosage in Guinea pig; assay type: functional
# Cavia porcellus [18] = assay: Body temperature drop at 4.6 mg/kg po dosage in Guinea pig.; assay type: functional
# Cavia porcellus [19] = organism: Cavia porcellus; assay: Compound was tested for % of SK & F 99101H controls on induced Hypothermia at 2 hr postdose.; assay type: functional; outline: as §4
# Cavia porcellus [20] = organism: Cavia porcellus; assay: Compound was tested for % of SK & F 99101H controls on induced Hypothermia at 24 hr postdose treatment.; assay type: functional; outline: as §4
# Cavia porcellus [21] = organism: Cavia porcellus; assay: (§5) Compound was tested for % of SK & F 99101H controls on induced Hypothermia at 4 h postdose treatment.; assay type: functional; outline: as §4
# Cavia porcellus [22] = organism: Cavia porcellus; assay: as §5; assay type: functional; outline: as §4; remark: listed apart in the source
# Cavia porcellus [23] = organism: Cavia porcellus; assay: Compound was tested for % of SK & F 99101H controls on induced Hypothermia at 8 hr postdose treatment.; assay type: functional; outline: as §4
# Cavia porcellus [24] = organism: Cavia porcellus; assay: Effect on SK & F 99101H (-2.60(1.37) -induced Hypothermia at 24 hr postdose treatment in guinea pig(** p< 0.01 vs SK & F 99101H controls).; assay type: functional; outline: as §4
# Cavia porcellus [25] = organism: Cavia porcellus; assay: Mean maximum temperature drop on SK & F 99101H (-1.22(0.27)) -induced Hypothermia at 8 hr postdose treatment(* p< 0.05 vs SK & F 99101H controls).; assay type: functional; outline: as §4
# Cavia porcellus [26] = organism: Cavia porcellus; assay: Mean maximum temperature drop on SK & F 99101H (-1.73(0.17)) -induced Hypothermia at 4 hr postdose treatment(** p< 0.01 vs SK & F 99101H controls).; assay type: functional; outline: as §4
# Cavia porcellus [27] = organism: Cavia porcellus; assay: Body temperature drop at SK & F 99101H positive control dose (* p< 0.01 vs vehicle/vehicle controls) in Guinea pig.; assay type: functional
# Histamine H2 receptor = Histamine H2 receptor (Cavia porcellus, UniProt P47747); assay: Compound was tested for binding affinity towards Histamine H2 receptor; outline: as §2
# Histamine H1 receptor = Histamine H1 receptor (Cavia porcellus, UniProt P31389); assay: Compound was tested for binding affinity against Histamine H1 receptor.; outline: as §2
# [28] = molecular target: Muscarinic acetylcholine receptor M2 (Homo sapiens, UniProt P08172); assay: Compound was tested for binding affinity against human cloned Muscarinic acetylcholine receptor M2; outline: as §2
# [29] = molecular target: Muscarinic acetylcholine receptor M1 (Homo sapiens, UniProt P11229); assay: Compound was tested for binding affinity against human cloned Muscarinic acetylcholine receptor M1; outline: as §2
# [30] = molecular target: Beta-2 adrenergic receptor (Homo sapiens, UniProt P07550); assay: Compound was tested for binding affinity against human cloned Beta-2 adrenergic receptor; outline: as §2
# Cavia porcellus [31] = organism: Cavia porcellus; assay: Mean maximum temperature drop on SK & F 99101H (-1.72(0.09)) -induced Hypothermia at 2 hr postdose treatment(**p< 0.01 vs SK & F 99101H controls).; assay type: functional; outline: as §4
# Cavia porcellus [32] = assay: Body temperature drop at 10 mg/kg po dosage in Guinea pig.; assay type: functional
# [33] = molecular target: T2, Serotonin 1 receptors; 5-HT1B & 5-HT1D (Homo sapiens) (UniProt P28222+P28221); details: Cavia porcellus
# [34] = molecular target: T2, Serotonin 1 receptors; 5-HT1B & 5-HT1D (Homo sapiens); details: Cavia porcellus; remark: listed apart in the source
# [35] = molecular target: T2, Serotonin 1 receptors; 5-HT1B & 5-HT1D (Homo sapiens); details: Cavia porcellus; remark: listed apart in the source
# [36] = molecular target: T2, Serotonin 1 receptors; 5-HT1B & 5-HT1D (Homo sapiens); details: Cavia porcellus; remark: listed apart in the source
# [37] = molecular target: T2, Serotonin 1 receptors; 5-HT1B & 5-HT1D (Homo sapiens); details: Cavia porcellus; remark: listed apart in the source
# [38] = molecular target: T2, Serotonin 1 receptors; 5-HT1B & 5-HT1D (Homo sapiens); details: Cavia porcellus; remark: listed apart in the source
# [39] = molecular target: T2, Serotonin 1 receptors; 5-HT1B & 5-HT1D (Homo sapiens); details: Cavia porcellus; 0.3 mg/kg
# [40] = molecular target: T2, Serotonin 1 receptors; 5-HT1B & 5-HT1D (Homo sapiens); details: Cavia porcellus; 1.0 mg/kg
# [41] = molecular target: T2, Serotonin 1 receptors; 5-HT1B & 5-HT1D (Homo sapiens); details: Cavia porcellus; 10.0 mg/kg
# [42] = molecular target: T2, Serotonin 1 receptors; 5-HT1B & 5-HT1D (Homo sapiens); details: Cavia porcellus; 3.0 mg/kg
# T1 sequence (P28222 whole entry): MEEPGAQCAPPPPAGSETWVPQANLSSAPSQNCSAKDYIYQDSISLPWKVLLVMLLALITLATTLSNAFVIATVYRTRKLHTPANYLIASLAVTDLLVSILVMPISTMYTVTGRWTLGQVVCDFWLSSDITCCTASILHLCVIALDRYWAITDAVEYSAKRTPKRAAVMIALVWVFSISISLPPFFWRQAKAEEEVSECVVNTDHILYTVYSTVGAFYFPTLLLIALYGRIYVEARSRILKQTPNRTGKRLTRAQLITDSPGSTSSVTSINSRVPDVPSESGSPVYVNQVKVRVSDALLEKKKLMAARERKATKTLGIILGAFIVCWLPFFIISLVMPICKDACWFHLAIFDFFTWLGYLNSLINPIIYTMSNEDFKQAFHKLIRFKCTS
# 5-hydroxytryptamine receptor 1D, sequence (P28221 whole entry): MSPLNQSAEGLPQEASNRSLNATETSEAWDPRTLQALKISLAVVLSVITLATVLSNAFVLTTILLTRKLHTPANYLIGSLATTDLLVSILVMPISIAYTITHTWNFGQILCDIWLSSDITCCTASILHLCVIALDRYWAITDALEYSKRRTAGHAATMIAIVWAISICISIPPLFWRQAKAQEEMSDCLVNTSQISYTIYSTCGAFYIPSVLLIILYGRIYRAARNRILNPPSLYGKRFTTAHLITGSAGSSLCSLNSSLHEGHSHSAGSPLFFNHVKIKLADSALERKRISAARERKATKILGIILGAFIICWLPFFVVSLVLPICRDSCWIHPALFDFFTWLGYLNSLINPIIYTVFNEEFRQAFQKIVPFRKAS
# 5-hydroxytryptamine receptor 2A, sequence (P28223 whole entry): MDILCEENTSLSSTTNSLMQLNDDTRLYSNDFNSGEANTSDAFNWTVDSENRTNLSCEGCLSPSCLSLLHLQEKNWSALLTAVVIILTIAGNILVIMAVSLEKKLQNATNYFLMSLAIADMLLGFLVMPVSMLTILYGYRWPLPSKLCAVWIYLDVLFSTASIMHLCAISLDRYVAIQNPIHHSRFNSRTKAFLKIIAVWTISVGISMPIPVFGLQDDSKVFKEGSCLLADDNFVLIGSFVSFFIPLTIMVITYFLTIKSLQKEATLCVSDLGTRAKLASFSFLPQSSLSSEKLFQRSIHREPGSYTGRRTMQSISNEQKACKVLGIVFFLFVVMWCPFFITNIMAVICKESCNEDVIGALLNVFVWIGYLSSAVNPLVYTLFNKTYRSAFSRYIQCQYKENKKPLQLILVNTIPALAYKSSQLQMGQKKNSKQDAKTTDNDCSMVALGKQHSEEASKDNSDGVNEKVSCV
# Alpha-1A adrenergic receptor, sequence (P43140 whole entry): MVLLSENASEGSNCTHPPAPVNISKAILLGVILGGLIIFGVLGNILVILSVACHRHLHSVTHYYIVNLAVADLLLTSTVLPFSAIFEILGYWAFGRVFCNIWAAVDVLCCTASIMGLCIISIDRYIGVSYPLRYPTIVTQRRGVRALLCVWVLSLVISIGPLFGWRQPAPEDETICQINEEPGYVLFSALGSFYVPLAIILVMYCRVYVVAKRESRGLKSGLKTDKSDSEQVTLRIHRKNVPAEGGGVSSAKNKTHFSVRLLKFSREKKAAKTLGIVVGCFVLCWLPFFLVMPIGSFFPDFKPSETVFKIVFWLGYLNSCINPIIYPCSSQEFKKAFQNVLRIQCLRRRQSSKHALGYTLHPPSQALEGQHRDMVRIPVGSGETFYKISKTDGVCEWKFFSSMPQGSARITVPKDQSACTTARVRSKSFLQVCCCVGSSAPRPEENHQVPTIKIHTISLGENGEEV
# 5-hydroxytryptamine receptor 2C, sequence (P28335 whole entry): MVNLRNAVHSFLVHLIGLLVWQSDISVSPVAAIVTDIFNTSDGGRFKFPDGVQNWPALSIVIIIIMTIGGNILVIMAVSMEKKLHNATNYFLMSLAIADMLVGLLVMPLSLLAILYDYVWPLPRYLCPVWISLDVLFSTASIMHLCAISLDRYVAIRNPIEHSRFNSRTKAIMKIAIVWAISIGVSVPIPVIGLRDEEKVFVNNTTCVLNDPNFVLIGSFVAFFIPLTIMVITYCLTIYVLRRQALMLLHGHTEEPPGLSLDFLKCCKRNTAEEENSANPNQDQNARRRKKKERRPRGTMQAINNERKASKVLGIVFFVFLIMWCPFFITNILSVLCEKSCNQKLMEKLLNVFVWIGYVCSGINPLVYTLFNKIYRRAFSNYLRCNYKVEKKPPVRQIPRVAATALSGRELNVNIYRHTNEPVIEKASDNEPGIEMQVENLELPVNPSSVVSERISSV
# 5-hydroxytryptamine receptor 1E, sequence (P28566 whole entry): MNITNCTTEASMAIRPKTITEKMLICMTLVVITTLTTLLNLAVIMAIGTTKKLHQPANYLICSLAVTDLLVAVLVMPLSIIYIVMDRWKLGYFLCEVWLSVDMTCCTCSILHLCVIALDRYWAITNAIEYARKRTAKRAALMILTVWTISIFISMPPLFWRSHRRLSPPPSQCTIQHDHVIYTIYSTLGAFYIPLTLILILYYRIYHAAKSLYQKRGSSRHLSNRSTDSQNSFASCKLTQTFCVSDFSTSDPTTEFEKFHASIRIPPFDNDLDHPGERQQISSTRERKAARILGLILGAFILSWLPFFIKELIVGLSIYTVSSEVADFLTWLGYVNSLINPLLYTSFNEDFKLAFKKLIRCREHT
# Alpha-2A adrenergic receptor, sequence (P08913 whole entry): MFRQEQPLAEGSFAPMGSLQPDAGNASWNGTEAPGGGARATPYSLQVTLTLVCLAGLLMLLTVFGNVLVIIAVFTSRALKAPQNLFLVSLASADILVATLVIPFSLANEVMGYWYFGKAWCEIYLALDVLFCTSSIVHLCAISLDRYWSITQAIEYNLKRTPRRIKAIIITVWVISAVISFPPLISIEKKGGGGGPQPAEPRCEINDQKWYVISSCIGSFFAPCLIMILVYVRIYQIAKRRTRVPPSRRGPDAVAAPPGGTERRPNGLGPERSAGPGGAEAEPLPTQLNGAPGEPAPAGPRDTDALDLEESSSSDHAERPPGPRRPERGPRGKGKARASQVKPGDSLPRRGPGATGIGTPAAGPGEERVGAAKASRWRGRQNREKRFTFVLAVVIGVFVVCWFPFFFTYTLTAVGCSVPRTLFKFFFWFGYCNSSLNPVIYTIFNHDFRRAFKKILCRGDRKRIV
# Histamine H1 receptor, sequence (P31389 whole entry): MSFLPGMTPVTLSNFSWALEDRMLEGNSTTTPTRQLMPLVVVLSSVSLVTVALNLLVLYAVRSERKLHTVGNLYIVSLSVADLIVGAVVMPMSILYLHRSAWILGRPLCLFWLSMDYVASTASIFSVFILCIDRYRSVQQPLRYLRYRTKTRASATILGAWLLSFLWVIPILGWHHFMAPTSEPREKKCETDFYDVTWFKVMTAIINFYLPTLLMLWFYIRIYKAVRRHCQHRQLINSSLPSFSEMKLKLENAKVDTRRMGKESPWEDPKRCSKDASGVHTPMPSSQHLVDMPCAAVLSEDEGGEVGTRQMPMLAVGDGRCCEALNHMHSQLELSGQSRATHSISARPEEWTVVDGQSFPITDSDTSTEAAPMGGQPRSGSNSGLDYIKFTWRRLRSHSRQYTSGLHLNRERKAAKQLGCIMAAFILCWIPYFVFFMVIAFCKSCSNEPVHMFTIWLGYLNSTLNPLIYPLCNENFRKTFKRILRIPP
# Alpha-1B adrenergic receptor, sequence (P15823 whole entry): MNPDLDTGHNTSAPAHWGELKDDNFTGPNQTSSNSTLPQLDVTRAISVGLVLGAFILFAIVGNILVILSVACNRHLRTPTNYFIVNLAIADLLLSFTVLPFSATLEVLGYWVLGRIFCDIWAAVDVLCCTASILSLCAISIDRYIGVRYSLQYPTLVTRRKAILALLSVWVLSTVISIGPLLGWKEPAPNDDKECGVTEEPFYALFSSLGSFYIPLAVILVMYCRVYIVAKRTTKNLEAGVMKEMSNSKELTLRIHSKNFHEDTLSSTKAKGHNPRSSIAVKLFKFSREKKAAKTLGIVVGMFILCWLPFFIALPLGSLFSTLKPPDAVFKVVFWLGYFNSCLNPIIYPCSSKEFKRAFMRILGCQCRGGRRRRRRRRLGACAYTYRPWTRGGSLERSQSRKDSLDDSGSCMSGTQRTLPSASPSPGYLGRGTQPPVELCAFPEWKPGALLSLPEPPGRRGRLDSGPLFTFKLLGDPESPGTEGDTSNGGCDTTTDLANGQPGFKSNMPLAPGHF
# Serotonin 4 (5-HT4) receptor, sequence (Q6Q253 whole entry): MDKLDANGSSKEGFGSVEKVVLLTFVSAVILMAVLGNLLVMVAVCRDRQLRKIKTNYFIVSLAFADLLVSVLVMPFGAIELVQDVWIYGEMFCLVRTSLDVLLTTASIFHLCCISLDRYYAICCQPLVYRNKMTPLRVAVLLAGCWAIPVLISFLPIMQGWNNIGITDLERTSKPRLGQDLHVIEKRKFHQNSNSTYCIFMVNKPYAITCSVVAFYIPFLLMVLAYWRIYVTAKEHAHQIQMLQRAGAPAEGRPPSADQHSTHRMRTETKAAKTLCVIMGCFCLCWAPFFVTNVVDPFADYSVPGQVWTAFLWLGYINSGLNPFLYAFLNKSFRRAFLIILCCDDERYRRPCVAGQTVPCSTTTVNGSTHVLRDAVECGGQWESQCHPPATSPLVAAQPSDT
# D(2) dopamine receptor, sequence (P14416 whole entry): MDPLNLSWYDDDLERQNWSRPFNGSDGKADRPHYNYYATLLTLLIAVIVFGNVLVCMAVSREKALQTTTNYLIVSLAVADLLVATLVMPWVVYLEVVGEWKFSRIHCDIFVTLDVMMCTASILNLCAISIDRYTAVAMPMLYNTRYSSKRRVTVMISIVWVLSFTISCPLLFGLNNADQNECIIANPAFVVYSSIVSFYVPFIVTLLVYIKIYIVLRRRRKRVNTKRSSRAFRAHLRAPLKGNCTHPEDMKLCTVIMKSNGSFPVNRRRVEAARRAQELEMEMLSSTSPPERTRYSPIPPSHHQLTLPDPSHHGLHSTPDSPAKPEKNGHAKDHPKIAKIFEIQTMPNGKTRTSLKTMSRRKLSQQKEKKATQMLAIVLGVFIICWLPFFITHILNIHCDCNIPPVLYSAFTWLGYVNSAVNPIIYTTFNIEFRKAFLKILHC
compound,measurement,setting,value
Cc1nc(-c2ccc(-c3ccc(C(=O)Nc4ccc5c(c4)C4(CCN(C)CC4)CO5)cc3)c(C)c2)no1,Ki,[1],31.6 nM
same,[35S]GTPγS binding stimulation,[2],-64%
same,Ki,[3],2000 nM
same,Ki,[4],1000 nM
Cc1cc(C(=O)Nc2ccc(C)c(N3CCN(C)CC3)c2)ccc1Br,Ki,[1],12.6 nM
same,Ki,[3],39.8 nM
same,Ki,[4],126 nM
Cc1nc(-c2ccc(-c3ccc(C(=O)Nc4ccc5c(c4)N(CCN(C)C)CCO5)cc3)c(C)c2)no1,Ki,[1],2.51 nM
same,[35S]GTPγS binding stimulation,[2],91%
same,Ki,[3],20 nM
same,Ki,[4],3.98 nM
COc1ccc(NC(=O)c2ccc(-c3ccc(-c4noc(C)n4)cc3C)cc2)cc1OCCN(C)C,[35S]GTPγS binding stimulation,[2],139%
same,Ki,[3],31.6 nM
Cc1cc(C(=O)Nc2cccc(N3CCN(C)CC3)c2)ccc1Br,Ki,[1],126 nM
same,Ki,[3],200 nM
same,Ki,[4],316 nM
Cc1nc(-c2ccc(-c3ccc(C(=O)Nc4cc5c(c(OCCN(C)C)c4)OCC5)cc3)c(C)c2)no1,Ki,[1],1.58 nM
same,[35S]GTPγS binding stimulation,[2],207%
same,Ki,[3],25.1 nM
same,Ki,[4],50.1 nM
COc1ccc(NC(=O)c2ccc(-c3ccc(-c4noc(C)n4)cc3C)cc2)cc1CCCN(C)C,Ki,[1],3.16 nM
same,[35S]GTPγS binding stimulation,[2],-44%
same,Ki,[3],100 nM
same,Ki,[4],6.31 nM
COc1ccc(NC(=O)c2ccc(Br)c(C)c2)cc1N1CCN(C)CC1,Ki,[1],6.31 nM
same,Ki,[3],12.6 nM
same,Ki,[4],200 nM
COc1cc2c(cc1OCCN(C)C)N(C(=O)c1ccc(-c3ccc(-c4noc(C)n4)cc3C)cc1)CC2,Ki,[1],0.501 nM
same,Ki,[3],5.01 nM
same,Ki,[4],316 nM
COc1ccc(NC(=O)c2ccc(-c3ccc(-c4noc(C)n4)cc3C)cc2)cc1NCCN(C)C,Ki,[1],2.51 nM
same,[35S]GTPγS binding stimulation,[2],108%
same,Ki,[3],39.8 nM
same,Ki,[4],5.01 nM
Cc1nc(-c2ccc(-c3ccc(C(=O)N4CCc5cc6c(cc54)C4(CCN(C)CC4)CO6)cc3)c(C)c2)no1 [SB-224289],Ki,[5],> 3160 nM
same,Simulation,[2],-62%
same,Ki,[6],> 10000 nM
same,Ki,[4],1580 nM
same,Ki,[7],> 10000 nM
same,Ki,[8],631 nM
same,Ki,[9],> 1000 nM
same,Ki,[10],> 1000 nM
same,Ki,[11],> 1000 nM
same,Ki,[12],> 1000 nM
same,Ki,[13],> 1000 nM
same,Ki,[14],> 1000 nM
same,Ki,D(3) dopamine receptor,> 1000 nM
same,Ki,D(2) dopamine receptor,> 1000 nM
same,Body temp drop,Cavia porcellus [15],-1.1 °C
same,Body temperature drop,Cavia porcellus [16],-0.23 °C
same,Body temperature drop,Cavia porcellus [17],-0.03 °C
same,Body temperature drop,Cavia porcellus [18],-0.05 °C
same,Control,Cavia porcellus [19],22%
same,Control,Cavia porcellus [20],50%
same,Control,Cavia porcellus [21],15%
same,Control,Cavia porcellus [22],43%
same,Control,Cavia porcellus [23],48%
same,Body temp drop,Cavia porcellus [24],-1.31 °C
same,Body temp drop,Cavia porcellus [25],-0.53 °C
same,Body temp drop,Cavia porcellus [26],-0.27 °C
same,Mean maximumtemp drop,Cavia porcellus [27],-2 °C
same,Ki,Histamine H2 receptor,> 1000 nM
same,Ki,Histamine H1 receptor,> 1000 nM
same,Ki,[28],> 1000 nM
same,Ki,[29],> 1000 nM
same,Ki,[30],> 1000 nM
same,Body temp drop,Cavia porcellus [31],-0.38 °C
same,Body temperature drop,Cavia porcellus [32],-0.03 °C
same,Degrees Centigrade,[33],-1.77 °C
same,Degrees Centigrade,[34],-1.63 °C
same,Degrees Centigrade,[35],-1 °C
same,Body temperature drop,[36],-1.92 °C
same,Body temperature drop,[37],-0.12 °C
same,Body temp drop,[38],-0.67 °C
same,Control,[39],93%
same,Control,[40],85%
same,Control,[41],35%
same,Control,[42],52%
